Assay [1] is filed under the species Oryctolagus cuniculus. Briefly: Relative activity against platelet aggregation in [14C]5-HT preloaded rabbit platelet for 2 mins. The assay is classed as functional. Summed up: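 Rabbit platelets preloaded with [14C]serotonin were incubated with a range of analogue amounts for 2 min at 20 °C, and [14C]serotonin release was measured. Activity was expressed relative to the ED50 of C16-PAF.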

Assay [2] relates to Rattus norvegicus. Description: Hypotensive activity in spontaneously hypertensive rat expressed as decrease in systolic BP at 0.1 mg/kg, po. The assay is classed as functional. Summed up:
(§1)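 Male SHR aged 18-20 weeks, fasted 24 h with free access to water, dosed orally. Systolic pressure was measured indirectly by tail cuff, with heart rate recorded at the same time. The fall in mmHg was read 3 h after dosing, with 4-5 animals per dose, reported as mean ±.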

Assay [3] deals with Rattus norvegicus. Description: Hypotensive activity in spontaneously hypertensive rat expressed as decrease in systolic BP at 1 mg/kg, po. The class given is functional. Summed up: as §1
The subject of assay [4] is Rattus norvegicus. Briefly: Antihypertensive activity using C16-PAF in rat at a doses ranging from 1-10 nmol/kg iv. The assay is classed as functional. Summed up:
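Male Wistar rats (350-430 g, 3-6 per group) under sodium pentobarbital anesthesia (60 mg/kg). Arterial pressure was recorded through a femoral artery catheter. Doses were given iv through a vena cava catheter once readings were stable. Pressure and heart rate were followed every 5 min for 40 min. Falls were expressed relative to C16-PAF given at 1-10 nmol/kg iv.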

Assay [5] in a line: Ratio of antihypertension to platelet activation.
In assay [6] the test system is Rattus norvegicus. Briefly: Hypotensive activity in spontaneously hypertensive rat expressed as decrease in systolic BP at 0.3mg/kg, po. The assay is classed as functional. Summed up:
(§2)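 Male SHR (18-20 weeks old), food withdrawn 24 h beforehand with free access to water; compound given orally; systolic blood pressure in the tail artery read indirectly by tail-cuff, heart rate recorded simultaneously; decrease in systolic pressure (mmHg) taken 3 h after dosing; n = 4-5 animals per dose.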

In assay [7] the test system is Rattus norvegicus. Briefly: Hypotensive activity in spontaneously hypertensive rat expressed as decrease in systolic BP at 25 mg/kg, po. The class given is functional. Summed up: as §2
Assay [8] concerns Rattus norvegicus. Briefly: Hypotensive activity in spontaneously hypertensive rat expressed as decrease in systolic BP at 3 mg/kg, po. The class given is functional. Summed up:
as §2

As for `CCCCCCCCCCCCCCCCOC(C)C(COP(=O)([O-])OCC[N+](C)(C)C)OC(C)=O` (stereo in doubt; 2), the Relative activity in assay [1] is recorded as 0.0087; in assay [4], 0.059. The Decrease in assay [2] came to 35 mmHg; in assay [3], 69 mmHg. Further, the Ratio in assay [5] came out at 6.78.
With `CCCCCCCCCCCCCCCCOC(C)C(COP(=O)([O-])OCC[N+](C)(C)C)OC(C)=O` (single isomer, unassigned; enantiomer 3), the Relative activity in assay [1] worked out at 0.00056; in assay [4], 0.0001. The Ratio in assay [5] came to 0.18.
For `CCCCCCCCCCCCCCCCOCC(C)(COP(=O)([O-])OCC[N+](C)(C)C)OC(C)=O` (stereo unspecified), the Relative activity in assay [4] is on record as 0.0001.
In the case of `CCCCCCCCCCCCCCCCOCC(OC(C)=O)C(C)OP(=O)([O-])OCC[N+](C)(C)C` (stereo in doubt), the Relative activity in assay [4] turned out to be 0.0002.
Regarding `CCCCCCCCCCCCCCCCOCC(OC(C)=O)C(C)OP(=O)([O-])OCC[N+](C)(C)C` (single isomer, unassigned), the Relative activity in assay [1] is 0.00055; in assay [4], 0.001. Besides, the Ratio in assay [5] amounted to 1.82.
As for `CCCCCCCCCCCCCCCCOCC(OC(C)=O)C(C)OP(=O)([O-])OCC[N+](C)(C)C` (stereo in doubt; 5), the Relative activity in assay [4] was 0.002. In addition, in assay [5], the Ratio came to 3.64.
For `CCCCCCCCCCCCCCCCOC(C)C(COP(=O)([O-])OCC[N+](C)(C)C)OC(C)=O` (stereo in doubt; 3), the Relative activity in assay [4] is 0.00033.
The same measure, in the same setting: with `CCCCCCCCCCCCCCCCOC(C)C(COP(=O)([O-])OCC[N+](C)(C)C)OC(C)=O` (single isomer, unassigned; enantiomer 2) the figure was 0.0002.
Take `CCCCCCCCCCCCCCCCOCC(OC(C)=O)C(C)OP(=O)([O-])OCC[N+](C)(C)C` (stereo in doubt; 6): the figures for the Relative activity in assay [1] and in assay [4] were 0.00089 and 0.0014, respectively. Also, the Ratio in assay [5] amounted to 1.57.
Regarding `CCCCCCCCCCCCCCCCOCC(COP(=O)([O-])OCC[N+](C)(C)C)OC(C)=O` (stereo unspecified) [PLATELET ACTIVATING FACTOR], the Relative activity in assay [1] and in assay [4] was 1 throughout. The Decrease in assay [6] is given as 4 mmHg; in assay [7] it was 53 mmHg; in assay [8] it was 5 mmHg. The Ratio in assay [5] came out at 1.
